ChEMBL document CHEMBL4270662, “Discovery of Orally Active Inhibitors of Brahma Homolog (BRM)/SMARCA2 ATPase Activity for the Treatment of Brahma Related Gene 1 (BRG1)/SMARCA4-Mutant Cancers” (J Med Chem, 2018)
Converted amounts (≈) assume the structure as drawn. The source made the active and inactive calls. No cut-off for these calls is given here.

Tests used:
[1] = Inhibition of BRM/BRG1 mutant-dependant cell proliferation in human SKMEL5 cells after 6 days by celltiter-glo luminescent cell viability assay; type: cell-based; details: SK-MEL-5, 144 h
SBC-5 = assay: Antiproliferative activity against human SBC5 cells assessed as cell growth inhibition after 6 days by celltiter-glo luminescent cell viability assay; type: functional, cell-based; details: SBC-5, 144 h
[2] = Inhibition of BRM/BRG1 mutant in human NCI-H1299 cells assessed as reduction in KRT80 gene expression after 24 hrs by luciferase reporter gene assay; type: cell-based; details: NCI-H1299, 24 h
Summary of the method: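 NCI-H1299 cells carry NanoLuc knocked into the endogenous KRT80 locus and are grown in RPMI-1640 with 10% FBS. Plated at 500 cells/well and left overnight, then dosed over 10 points in 3-fold dilutions from 10 µM.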

[3] = Thermodynamic solubility of the compound at 1 mg/ml pH 6.8 after 16 to 24 hrs by shake-flask method; type: physicochemical; details: buffer, read-out: Therm_solubility
[4] = biological target: T1, SWI/SNF-related matrix-associated actin-dependent regulator of chromatin subfamily A member 4 (Homo sapiens, UniProt P51532); assay: Inhibition of recombinant His6-tagged BRG1 ATPase-SnAC (658 to 1361 residues) (unknown origin) expressed in insect sf9 cells preincubated for 5 mins followed by pCMV-dR8.91 plasmid and ATP addition measured after 60 mins by ADP-Glo assay
[5] = biological target: T2, SWI/SNF-related matrix-associated actin-dependent regulator of chromatin subfamily A member 2 (Homo sapiens, UniProt P51531); assay: Inhibition of recombinant His10-tagged ZZ-HCV3C-BRM ATPase-SnAC (636 to 1331 residues) (unknown origin) expressed in insect sf9 cells preincubated for 5 mins followed by pCMV-dR8.91 plasmid and ATP addition measured after 60 mins by ADP-Glo assay
[6] = biological target: T1, SWI/SNF-related matrix-associated actin-dependent regulator of chromatin subfamily A member 4; assay: Binding affinity to His6-tagged BRG1 ATPase-SnAC (658 to 1361 residues) (unknown origin) expressed in insect sf9 cells by ITC method
[7] = biological target: T1, SWI/SNF-related matrix-associated actin-dependent regulator of chromatin subfamily A member 4; assay: Binding affinity to BRG1 ATPase-SnAC domain (unknown origin) expressed in insect sf9 cells assessed as change in melting temperature at 100 uM by DSF-assay (reference value: 0 degreeC)
[8] = Thermodynamic solubility of the compound at 1 mg/ml pH 1 after 16 to 24 hrs by shake-flask method; type: physicochemical; details: buffer, read-out: Therm_solubility
[9] = biological target: T2, SWI/SNF-related matrix-associated actin-dependent regulator of chromatin subfamily A member 2; assay: Binding affinity to N-terminal avi-tagged BRM ATPase-SnAC domain (unknown origin) in presence of ADP by SPR assay
Summary of the method: (§1)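 SPR at 10 °C: about 2000 RU of N-terminal Avi-tagged BRM ATPase-SnAC captured on a streptavidin chip, with a blank reference cell. Compound dose series injected 60 s at 100 µL/min with 120 s dissociation; data solvent-corrected, double-referenced and fit 1:1 for KD.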

[10] = biological target: T1, SWI/SNF-related matrix-associated actin-dependent regulator of chromatin subfamily A member 4; assay: Binding affinity to BRG1 ATPase-SnAC domain (unknown origin) expressed in insect sf9 cells assessed as change in melting temperature at 100 uM in presence of ADP by DSF-assay (reference value: 0 degreeC)
[11] = biological target: T2, SWI/SNF-related matrix-associated actin-dependent regulator of chromatin subfamily A member 2; assay: Binding affinity to N-terminal avi-tagged BRM ATPase-SnAC domain (unknown origin) in absence of ADP by SPR assay; summary of the method: as §1
[12] = biological target: T2, SWI/SNF-related matrix-associated actin-dependent regulator of chromatin subfamily A member 2; assay: Inhibition of full length BRM ATPase (1 to 1572 residues) (unknown origin) expressed in insect sf9 cells preincubated for 5 mins followed by pCMV-dR8.91 plasmid and ATP addition measured after 60 mins by ADP-Glo assay
Summary of the method: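 Full-length BRM (1-1572), purified from Sf9 cells by Ni or anti-FLAG affinity, then anion exchange and size exclusion. Reaction run 60 min at room temperature; ADP-Glo luminescence read-out; IC50 from duplicate means.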

[13] = biological target: T2, SWI/SNF-related matrix-associated actin-dependent regulator of chromatin subfamily A member 2; assay: Inhibition of recombinant His10-tagged ZZ-HCV3C-BRM ATPase-SnAC (636 to 1331 residues) (unknown origin) expressed in insect sf9 cells preincubated for 5 mins followed by pCMV-dR8.91 and 10 times ATP addition measured after 60 mins by ADP-Glo assay
Summary of the method: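 BRM residues 636-1331 (tag removed by HCV3C cleavage), 5 nM final, preincubated with compound for 5 min at room temperature. Reaction started with ATP at 10x Km plus 2 nM pCMV-dR8.91 plasmid, run 60 min. ADP-Glo luminescence read; IC50 by nonlinear regression of duplicate averages.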

[14] = biological target: T1, SWI/SNF-related matrix-associated actin-dependent regulator of chromatin subfamily A member 4; assay: Binding affinity to BRG1 ATPase-SnAC domain (unknown origin) expressed in insect sf9 cells assessed as change in melting temperature at 500 uM by DSF-assay (reference value: 0 degreeC)
Mus musculus [15] = assay: In vivo inhibition of […] in human RERF-LC-A1 cells xenografted in athymic nude mouse assessed as reduction in KRT80 mRNA expression at 20 mg/kg, po measured at 16 hrs post last dose of 3 weeks of daily dosing by RT-PCR analysis; type: functional, organism-based
Summary of the method: (§2)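 RERF-LC-AI tumor-bearing nude mice received oral compound daily, suspended in 0.5% methyl cellulose and 0.5% Tween 80 in water, at 7.5 or 20 mg/kg. Tumor KRT80 mRNA was measured at several post-dose time points, including 7 h and 16 h onward.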

Mus musculus [16] = assay: In vivo inhibition of BRM/BRG1 mutant in human RERF-LC-A1 cells xenografted in athymic nude mouse assessed as reduction in KRT80 gene expression at 20 mg/kg, po after 7 hrs by real-time PCR method; type: functional; summary of the method: as §2
Mus musculus [17] = assay: Toxicity in athymic nude mouse xenografted with human RERF-LC-A1 cells up to 20 mg/kg, po administered for 3 weeks; type: organism-based; details: in vivo, 504 h
Summary of the method: (§3)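 Nude mice bearing RERF-LC-AI xenografts were dosed orally with a suspension in 0.5% methyl cellulose and 0.5% Tween 80 in water. Dosing was daily for 3 weeks at 7.5 or 20 mg/kg. Tumor growth and tolerability were followed during dosing.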

Mus musculus [18] = assay: In vivo inhibition of BRM/BRG1 mutant in human RERF-LC-A1 cells xenografted in po dosed athymic nude mouse assessed as reduction in KRT80 gene expression after 7 to 24 hrs by real-time PCR method; type: functional, organism-based; summary of the method: as §2
RERF-LC-AI [19] = assay: Anti-tumor activity in human RERF-LC-A1 cells xenografted in athymic nude mouse assessed as tumor growth at 30 mg/kg, po administered daily for 4 consecutive days followed by incubation for next 3 days in absence of compounds relative to control; type: functional
Mus musculus [20] = assay: Time required for unbound plasma concentration to reach above in vitro unbound EC50 for reduction in BRM/BRG1 mutant-induced KRT80 gene expression in human RERF-LC-A1 cells in athymic nude mouse at 20 mg/kg, po administered daily for 3 weeks; type: ADME, organism-based; details: in vivo, 504 h
Summary of the method: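 Nude mice bearing RERF-LC-AI tumors were dosed orally once daily for 3 weeks at 20 mg/kg. The dose was a suspension in 0.5% methyl cellulose and 0.5% Tween 80 in water. Unbound plasma concentrations over time were compared with the cellular KRT80 EC50.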

RERF-LC-AI [21] = assay: Anti-tumor activity in human RERF-LC-A1 cells xenografted in athymic nude mouse assessed as tumor growth inhibition at 20 mg/kg, po administered for 3 weeks measured twice per week during compound dosing relative to control; type: functional; details: 504 h, read-out: TGI; summary of the method: as §3
Mus musculus [22] = assay: In vivo inhibition of BRM/BRG1 mutant in human RERF-LC-A1 cells xenografted in athymic nude mouse assessed as reduction in KRT80 gene expression at 20 mg/kg, po after 16 to 24 hrs by real-time PCR method; type: functional, organism-based; summary of the method: as §2
[23] = Inhibition of BRM/BRG1 mutant in human RERF-LC-A1 cells assessed as reduction in KRT80 gene expression after 24 hrs by luciferase reporter gene assay; type: cell-based
RERF-LC-AI [24] = assay: Anti-tumor activity in human RERF-LC-A1 cells xenografted in athymic nude mouse assessed as tumor growth inhibition at 7.5 mg/kg, po administered for 3 weeks measured twice per week during compound dosing relative to control; type: functional; details: 504 h, read-out: TGI; summary of the method: as §3
[25] = biological target: T2, SWI/SNF-related matrix-associated actin-dependent regulator of chromatin subfamily A member 2; assay: Binding affinity to N-terminal MBP-fused human BRM RecA domain (705 to 960 residues) expressed in Escherichia coli BL21 Star (DE3) by ITC method
[26] = biological target: SWI/SNF-related matrix-associated actin-dependent regulator of chromatin subfamily A member 2 (Homo sapiens, UniProt P51531, E852Q); assay: Binding affinity to N-terminal MBP-fused human BRM RecA domain E852Q mutant expressed in Escherichia coli BL21 Star (DE3) by ITC method
Sequence of SWI/SNF-related matrix-associated actin-dependent regulator of chromatin subfamily A member 2 (Homo sapiens, UniProt P51531, E852Q) (P51531 whole entry E852Q, the tested form may be a part): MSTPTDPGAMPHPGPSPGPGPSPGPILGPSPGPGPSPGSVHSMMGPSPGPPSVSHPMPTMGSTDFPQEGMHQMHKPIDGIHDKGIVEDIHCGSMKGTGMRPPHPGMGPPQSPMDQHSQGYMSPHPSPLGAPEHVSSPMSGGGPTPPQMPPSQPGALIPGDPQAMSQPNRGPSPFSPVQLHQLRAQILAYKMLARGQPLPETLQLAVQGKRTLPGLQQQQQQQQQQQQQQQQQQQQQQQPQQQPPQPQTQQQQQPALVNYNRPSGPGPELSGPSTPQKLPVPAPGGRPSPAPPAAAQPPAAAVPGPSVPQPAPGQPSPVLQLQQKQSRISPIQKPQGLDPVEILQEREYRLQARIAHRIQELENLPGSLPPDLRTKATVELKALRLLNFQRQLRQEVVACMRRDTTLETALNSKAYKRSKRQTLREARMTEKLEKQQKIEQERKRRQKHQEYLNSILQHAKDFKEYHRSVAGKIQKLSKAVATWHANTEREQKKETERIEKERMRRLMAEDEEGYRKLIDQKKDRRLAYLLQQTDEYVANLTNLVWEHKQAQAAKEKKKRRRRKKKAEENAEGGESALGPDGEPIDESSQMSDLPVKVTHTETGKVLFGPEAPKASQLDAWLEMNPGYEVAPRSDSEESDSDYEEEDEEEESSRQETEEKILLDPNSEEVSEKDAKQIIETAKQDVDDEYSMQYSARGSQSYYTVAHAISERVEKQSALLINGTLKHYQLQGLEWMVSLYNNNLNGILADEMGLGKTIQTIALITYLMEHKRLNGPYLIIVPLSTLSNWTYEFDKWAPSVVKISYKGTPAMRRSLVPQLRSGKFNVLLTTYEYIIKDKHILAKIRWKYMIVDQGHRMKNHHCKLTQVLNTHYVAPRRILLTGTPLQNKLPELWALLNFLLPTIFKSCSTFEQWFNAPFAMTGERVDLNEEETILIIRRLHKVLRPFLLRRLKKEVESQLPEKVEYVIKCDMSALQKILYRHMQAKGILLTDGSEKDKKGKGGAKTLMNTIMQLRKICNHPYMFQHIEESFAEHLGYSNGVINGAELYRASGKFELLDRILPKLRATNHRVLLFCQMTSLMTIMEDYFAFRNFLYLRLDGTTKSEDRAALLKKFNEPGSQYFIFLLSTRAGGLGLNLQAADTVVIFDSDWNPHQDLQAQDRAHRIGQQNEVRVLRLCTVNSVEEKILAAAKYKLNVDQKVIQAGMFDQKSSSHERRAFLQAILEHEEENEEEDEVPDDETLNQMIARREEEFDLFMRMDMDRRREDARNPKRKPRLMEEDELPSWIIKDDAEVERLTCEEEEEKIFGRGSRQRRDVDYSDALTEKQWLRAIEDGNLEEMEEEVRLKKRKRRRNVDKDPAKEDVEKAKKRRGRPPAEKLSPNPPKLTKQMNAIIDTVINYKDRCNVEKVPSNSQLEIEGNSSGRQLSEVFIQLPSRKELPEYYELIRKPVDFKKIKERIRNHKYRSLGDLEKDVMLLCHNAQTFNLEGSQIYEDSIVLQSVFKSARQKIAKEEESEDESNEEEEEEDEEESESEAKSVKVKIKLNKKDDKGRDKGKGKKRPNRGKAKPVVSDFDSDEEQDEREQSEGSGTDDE

T2 sequence (P51531 whole entry, the tested form may be a part): as the sequence (P51531 whole entry E852Q, the tested form may be a part) above, with Q852E counted along it
T1 sequence (P51532 whole entry, the tested form may be a part): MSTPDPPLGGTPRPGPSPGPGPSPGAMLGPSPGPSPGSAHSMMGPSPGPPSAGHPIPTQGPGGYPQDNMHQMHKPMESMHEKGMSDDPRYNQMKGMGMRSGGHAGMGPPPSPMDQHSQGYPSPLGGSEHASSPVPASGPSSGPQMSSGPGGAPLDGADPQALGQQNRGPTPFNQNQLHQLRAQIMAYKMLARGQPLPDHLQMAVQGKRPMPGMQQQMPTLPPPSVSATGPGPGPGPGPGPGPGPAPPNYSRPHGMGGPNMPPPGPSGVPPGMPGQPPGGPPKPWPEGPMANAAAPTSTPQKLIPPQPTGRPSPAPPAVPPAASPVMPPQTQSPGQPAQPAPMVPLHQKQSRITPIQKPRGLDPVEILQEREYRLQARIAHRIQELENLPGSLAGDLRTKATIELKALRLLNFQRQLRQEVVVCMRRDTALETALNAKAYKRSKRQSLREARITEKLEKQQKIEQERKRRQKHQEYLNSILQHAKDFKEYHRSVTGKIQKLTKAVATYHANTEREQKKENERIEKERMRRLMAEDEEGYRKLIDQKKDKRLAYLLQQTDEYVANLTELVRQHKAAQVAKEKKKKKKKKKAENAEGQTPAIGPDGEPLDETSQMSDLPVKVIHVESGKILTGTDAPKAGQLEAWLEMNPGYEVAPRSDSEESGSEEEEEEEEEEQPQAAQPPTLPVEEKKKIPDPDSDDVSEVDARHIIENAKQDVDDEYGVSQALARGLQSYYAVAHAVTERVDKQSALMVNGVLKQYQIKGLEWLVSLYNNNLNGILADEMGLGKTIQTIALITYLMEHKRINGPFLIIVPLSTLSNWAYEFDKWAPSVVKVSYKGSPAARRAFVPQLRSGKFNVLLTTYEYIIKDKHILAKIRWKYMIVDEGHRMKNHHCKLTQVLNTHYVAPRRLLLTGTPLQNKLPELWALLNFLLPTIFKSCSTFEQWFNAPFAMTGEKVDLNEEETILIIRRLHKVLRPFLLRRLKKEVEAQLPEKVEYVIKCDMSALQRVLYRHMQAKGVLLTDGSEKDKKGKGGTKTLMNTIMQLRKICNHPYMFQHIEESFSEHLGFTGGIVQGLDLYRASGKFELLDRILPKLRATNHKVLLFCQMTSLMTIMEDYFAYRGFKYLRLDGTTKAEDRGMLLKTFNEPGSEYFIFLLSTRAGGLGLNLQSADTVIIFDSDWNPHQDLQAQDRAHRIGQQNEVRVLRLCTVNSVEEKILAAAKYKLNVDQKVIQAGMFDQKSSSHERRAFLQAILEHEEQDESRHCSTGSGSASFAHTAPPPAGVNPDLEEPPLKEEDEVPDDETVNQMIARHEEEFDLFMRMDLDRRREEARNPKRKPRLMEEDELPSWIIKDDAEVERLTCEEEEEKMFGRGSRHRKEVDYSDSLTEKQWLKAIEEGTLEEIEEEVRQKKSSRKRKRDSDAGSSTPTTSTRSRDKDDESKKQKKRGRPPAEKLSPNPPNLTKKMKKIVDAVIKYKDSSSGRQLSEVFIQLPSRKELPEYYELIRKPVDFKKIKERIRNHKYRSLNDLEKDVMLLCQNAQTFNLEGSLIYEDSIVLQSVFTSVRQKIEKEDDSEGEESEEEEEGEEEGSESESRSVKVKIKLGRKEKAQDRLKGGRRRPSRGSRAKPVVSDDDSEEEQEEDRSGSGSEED

| Structure (SMILES) | EC50 [1] [nM] | EC50 (SBC-5) [nM] | EC50 [2] [nM] | IC50 [4] [nM] | IC50 [5] [nM] | also measured |
| --- | --- | --- | --- | --- | --- | --- |
| Cc1cc(NC(=O)Nc2ccnc(Cl)c2)sn1 | 650 | > 10000 | > 10000 |  |  |  |
| Nc1cnc(F)cc1NC(=O)Nc1cc(C(F)F)ns1 | 5 | > 10000 | 10 | < 5 | < 5 | solubility thermodynamic [3]: 92 µM (≈ 27.9 µg/mL) |
| O=C(Nc1ccncc1)Nc1ccnc(Cl)c1 |  |  |  | 770 | 1100 | Kd [6]: 280 nM; ΔTm [7]: 3.8 °C; solubility thermodynamic [8]: 3100 µM (≈ 771 µg/mL); Kd [9]: 450 nM; ΔTm [10]: 5.8 °C; solubility thermodynamic [3]: 330 µM (≈ 82.1 µg/mL); Activity [11]: Dose-dependent effect; Kd [11]: 87 nM; IC50 [12]: 8100 nM; inhibition [13]: Active |
| Nc1ncnc2c1ncn2[C@@H]1O[C@H](COP(=O)(O)OP(=O)(O)O)[C@@H](O)[C@H]1O |  |  |  |  |  | ΔTm [14]: 3.1 °C |
| O=C(Nc1ccnc(Cl)c1)Nc1ccnc(C(F)F)c1 |  |  |  |  | 110 |  |
| O=C(Nc1cc(C(F)F)ns1)Nc1cc(F)ncc1CO | 4 | > 10000 | 10 | < 5 | < 5 | inhibition (Mus musculus [15]): Dose-dependent effect; inhibition in vivo at 20 mg/kg (Mus musculus [16]): ≤ 90%; Activity (Mus musculus [17]): Non-Toxic; inhibition (Mus musculus [18]): Dose-dependent effect; T/C (RERF-LC-AI [19]): 30%; Time (Mus musculus [20]): 12 h; inhibition in vivo at 20 mg/kg (RERF-LC-AI [21]): 55%; solubility thermodynamic [3]: 34 µM (≈ 10.8 µg/mL); inhibition (Mus musculus [22]): inactive; EC50 [23]: 10 nM; inhibition in vivo at 7.5 mg/kg (RERF-LC-AI [24]): 21% |
| O=C(Nc1ccnc(Cl)c1)Nc1cc(C(F)(F)F)ns1 | 130 | > 10000 | 930 |  |  |  |
| O=C(Nc1ccnc(Cl)c1)Nc1cc(C(F)F)ns1 | 31 | 6300 | 360 |  |  | Kd [25]: 13 nM; Kd [26]: > 10000 nM |
| O=C(Nc1ccnc(Cl)c1)Nc1ccccn1 |  |  |  | 1700 | 3800 |  |
| O=C(Nc1ccnc(Cl)c1)Nc1ccnc(C(F)(F)F)c1 |  |  |  | 30 | 60 |  |
| Cc1csc(NC(=O)Nc2ccnc(Cl)c2)n1 |  |  |  | 570 | 970 |  |
| Cc1cc(NC(=O)Nc2ccnc(Cl)c2)ccn1 |  |  |  | 150 | 200 |  |
| Nc1cnc(Cl)cc1NC(=O)Nc1cc(C(F)F)ns1 | 13 | > 10000 | 26 | < 5 | < 5 | solubility thermodynamic [3]: 40 µM (≈ 12.8 µg/mL) |
| Cc1c[nH]c(NC(=O)Nc2ccnc(Cl)c2)n1 |  |  |  |  | > 50000 |  |
| O=C(Nc1cc(C(F)F)ns1)Nc1cc(Cl)ncc1CO | 13 | > 10000 | 42 | < 5 | < 5 |  |
